Test results: ChEMBL document CHEMBL2086296, “Synthesis of novel quinoline-2-one based chalcones of potential anti-tumor activity” (Eur J Med Chem, 2012)

Legend:
[1] = system: NCI-H522; assay: (§1) Cytotoxicity against human NCI-H522 cells after 24 hrs by SRB assay; format: functional; settings: NCI-H522, 24 h
How it was run: (§2)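 NCI 60-line screen. Cells in RPMI 1640 with 5% FBS and 2 mM L-glutamine, seeded at 5,000–40,000 cells/well by doubling time, then incubated 24 h at 37 °C, 5% CO2 before dosing. Time-zero plates fixed with TCA at drug addition. DMSO stocks diluted in medium with gentamicin to five concentrations, […]. Protein read by SRB staining. GI50, TGI and LC50 derived relative to control and time-zero.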

[2] = system: SR; assay: Cytotoxicity against human SR cells after 24 hrs by SRB assay; format: functional
How it was run: (§3)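 NCI 60-cell screen. Cells are grown in RPMI 1640 with 5% FBS and 2 mM L-glutamine and seeded at 5,000–40,000 cells/well according to doubling time. They are preincubated 24 h at 37 °C in 5% CO2, and Tz plates are TCA-fixed at drug addition. Drug stock is in DMSO, diluted in medium with gentamicin, and tested at five concentrations (100, 10, 1.0, 0.1, […]). Protein is read by SRB staining. GI50, TGI and LC50 are derived relative to time-zero and control wells.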

[3] = system: SF-295; assay: Cytotoxicity against human SF295 cells after 24 hrs by SRB assay; format: cell-based; settings: sf-295, 24 h
How it was run: (§4)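 NCI 60-cell screen. Cells grown in RPMI 1640 with 5% FBS and 2 mM L-glutamine, seeded at 5,000–40,000 cells/well, preincubated 24 h at 37 °C in 5% CO2. Drug stock in DMSO, diluted in medium with gentamicin; five final concentrations, 100, 10, 1.0, 0.1 and […]. Time-zero plates were TCA-fixed. Protein read by SRB staining; GI50, TGI and LC50 taken relative to time-zero.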

[4] = system: RPMI-8226; assay: (§5) Cytotoxicity against human RPMI8226 cells after 24 hrs by SRB assay; format: functional; settings: RPMI-8226, 24 h; how it was run: as §2
[5] = system: NCI-H522; assay: as §1; format: cell-based; settings: nci-h522, 24 h; how it was run: as §4
[6] = system: HCC 2998; assay: (§6) Cytotoxicity against human HCC2998 cells after 24 hrs by SRB assay; format: functional; settings: HCC 2998, 24 h; how it was run: as §2
[7] = system: NCI-H460; assay: Cytotoxicity against human NCI-H460 cells after 24 hrs by SRB assay; format: functional; settings: NCI-H460, 24 h; how it was run: as §2
[8] = system: HCC 2998; assay: as §6; format: cell-based; settings: hcc 2998, 24 h; how it was run: as §4
[9] = system: A549; assay: Cytotoxicity against human A549 cells after 24 hrs by SRB assay; format: cell-based; settings: a549, 24 h; how it was run: as §4
[10] = system: CCRF-CEM; assay: Cytotoxicity against human CCRF-CEM cells after 24 hrs by SRB assay; format: cell-based; how it was run: as §4
[11] = system: HT-29; assay: (§7) Cytotoxicity against human HT-29 cells after 24 hrs by SRB assay; format: functional; settings: HT-29, 24 h; how it was run: as §2
[12] = system: U-251; assay: Cytotoxicity against human U251 cells after 24 hrs by SRB assay; format: functional; settings: U-251, 24 h; how it was run: as §3
[13] = system: NCI-H23; assay: Cytotoxicity against human NCI-H23 cells after 24 hrs by SRB assay; format: cell-based; settings: nci-h23, 24 h; how it was run: as §4
[14] = system: HOP-92; assay: Cytotoxicity against human HOP92 cells after 24 hrs by SRB assay; format: functional; settings: HOP-92, 24 h; how it was run: as §2
[15] = system: SK-MEL-2; assay: Cytotoxicity against human SK-MEL-2 cells after 24 hrs by SRB assay; format: functional; settings: SK-MEL-2, 24 h; how it was run: as §2
[16] = system: BT-549; assay: Cytotoxicity against human BT549 cells after 24 hrs by SRB assay; format: functional; settings: BT-549, 24 h; how it was run: as §2
[17] = system: SN12C; assay: Cytotoxicity against human SN12C cells after 24 hrs by SRB assay; format: functional; how it was run: as §2
[18] = system: HCT-116; assay: Cytotoxicity against human HCT116 cells after 24 hrs by SRB assay; format: functional; settings: HCT-116, 24 h; how it was run: as §2
[19] = system: 786-0; assay: Cytotoxicity against human 786-0 cells after 24 hrs by SRB assay; format: cell-based; settings: 786-0, 24 h; how it was run: as §4
[20] = system: MDA-MB-468; assay: Cytotoxicity against human MDA-MB-468 cells after 24 hrs by SRB assay; format: functional; settings: MDA-MB-468, 24 h; how it was run: as §2
[21] = system: HCT-15; assay: Cytotoxicity against human HCT15 cells after 24 hrs by SRB assay; format: functional; settings: HCT-15, 24 h; how it was run: as §2
[22] = system: SK-MEL-5; assay: Cytotoxicity against human SK-MEL-5 cells after 24 hrs by SRB assay; format: cell-based; settings: sk-mel-5, 24 h; how it was run: as §4
[23] = system: SF-539; assay: Cytotoxicity against human SF539 cells after 24 hrs by SRB assay; format: cell-based; settings: sf-539, 24 h; how it was run: as §4
[24] = system: OVCAR-4; assay: Cytotoxicity against human OVCAR4 cells after 24 hrs by SRB assay; format: functional; settings: OVCAR-4, 24 h; how it was run: as §2
[25] = system: RPMI-8226; assay: as §5; format: cell-based; settings: rpmi-8226, 24 h; how it was run: as §4
[26] = system: SNB-19; assay: Cytotoxicity against human SNB19 cells after 24 hrs by SRB assay; format: cell-based; settings: snb-19, 24 h
How it was run: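 NCI 60-cell-line screen: cells grown in RPMI 1640 with 5% FBS and 2 mM L-glutamine, seeded at 5,000–40,000 cells/well by doubling time, and preincubated 24 h at 37 °C in 5% CO2. Time-zero plates were TCA-fixed. DMSO stocks were diluted in medium with gentamicin to five concentrations (100, 10, 1.0, 0.1, […]). Protein was read by SRB, and GI50, TGI and LC50 were derived against time-zero.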

[27] = system: OVCAR-5; assay: Cytotoxicity against human OVCAR5 cells after 24 hrs by SRB assay; format: functional; settings: OVCAR-5, 24 h; how it was run: as §2
[28] = system: SNB-75; assay: Cytotoxicity against human SNB75 cells after 24 hrs by SRB assay; format: functional; settings: SNB-75, 24 h; how it was run: as §3
[29] = system: HT-29; assay: as §7; format: cell-based; settings: ht-29, 24 h; how it was run: as §4

`O=C(/C=C/c1cc2ccccc2[nH]c1=O)/C=C/c1cc2ccccc2[nH]c1=O` showed a GI50 [1] of 2520 nM, a GI50 [2] of 1140 nM and a TGI [2] greater than 100 µM. It also gave an LC50 [3] greater than 100 µM, a GI50 [4] of 341 nM and a TGI [4] greater than 100 µM. The LC50 [5] was greater than 100 µM, the GI50 [6] was 839 nM and the TGI [6] was 2.22 µM. The GI50 [7] was 4.63 µM, the TGI [7] was greater than 100 µM and the LC50 [8] was 5.25 µM. For the same compound, the LC50 [9] was greater than 100 µM, the LC50 [10] was greater than 100 µM and the GI50 [11] was 483 nM. For the same compound, the TGI [11] was 1780 nM, the GI50 [12] was 372 nM and the TGI [12] was 2.1 µM. It also gave an LC50 [13] greater than 100 µM, a GI50 [14] greater than 100000 nM and a TGI [14] greater than 100 µM. The GI50 [15] was greater than 100 µM, the TGI [15] was greater than 100 µM and the GI50 [16] was 1900 nM. For the same compound, the TGI [16] was 6.15 µM, the GI50 [17] was 2660 nM and the TGI [17] was greater than 100 µM. For the same compound, the GI50 [18] was 131 nM, the TGI [18] was 299 nM and the LC50 [19] was greater than 100 µM. It also gave a GI50 [20] of 1580 nM, a TGI [20] of 4.39 µM and a GI50 [21] of 2020 nM. The TGI [21] was greater than 100 µM, the LC50 [22] was greater than 100 µM and the LC50 [23] was greater than 100 µM. For the same compound, the GI50 [24] was 2060 nM, the TGI [24] was greater than 100 µM and the LC50 [25] was greater than 100 µM. For the same compound, the LC50 [26] was greater than 100 µM.
`COc1ccc(C(=O)/C=C/c2cc3ccccc3[nH]c2=O)cc1` showed a GI50 [1] of 2120 nM, a TGI [1] of 6.13 µM and a GI50 [27] of 3.6 µM. The TGI [27] was 18.4 µM, the GI50 [2] was 2830 nM and the TGI [2] was greater than 100 µM. For the same compound, the LC50 [3] was 80.8 µM, the GI50 [4] was 2790 nM and the TGI [4] was greater than 100 µM. For the same compound, the LC50 [5] was greater than 100 µM, the GI50 [6] was 2500 nM and the TGI [6] was 6.49 µM. The GI50 [7] was 2.75 µM, the TGI [7] was 8.34 µM and the LC50 [8] was 29 µM. The LC50 [9] was greater than 100 µM, the LC50 [10] was greater than 100 µM and the GI50 [11] was 3670 nM. The TGI [11] was greater than 100000 nM, the GI50 [28] was 2290 nM and the TGI [28] was 10.1 µM. It also gave an LC50 [29] greater than 100 µM, a GI50 [12] of 2700 nM and a TGI [12] of 10.9 µM. For the same compound, the LC50 [13] was greater than 100 µM, the GI50 [14] was 2970 nM and the TGI [14] was 8.76 µM. It also gave a GI50 [15] of 3.91 µM, a TGI [15] of 40.1 µM and a GI50 [16] of 2700 nM. The TGI [16] was 7.9 µM, the GI50 [17] was 3170 nM and the TGI [17] was greater than 100 µM. For the same compound, the GI50 [18] was 2310 nM, the TGI [18] was 5700 nM and the LC50 [19] was greater than 100 µM. For the same compound, the GI50 [20] was 2380 nM, the TGI [20] was 5.98 µM and the GI50 [21] was 3180 nM. It also gave a TGI [21] of 21.1 µM, an LC50 [22] of 45 µM and an LC50 [23] of 45.5 µM. It also gave a GI50 [24] of 2940 nM, a TGI [24] greater than 100 µM and an LC50 [25] greater than 100 µM. It also gave an LC50 [26] of 75.8 µM.
